Measurements taken from ChEMBL document CHEMBL3120060, “Synthesis, in vitro anticancer evaluation and in silico studies of novel imidazo[2,1-b]thiazole derivatives bearing pyrazole moieties” (2014).

Experiments:
Format in all cases: functional
SF-268 = assay: Cytotoxicity against human SF268 cells assessed as cell growth at 10 uM after 48 hrs by SRB assay; conditions: SF-268, 48 h, read-out: Activity
In short: (§1)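 NCI-60 single-dose screen. Cell lines grown in RPMI 1640 with 5% FBS and 2 mM L-glutamine, plated at 5000–40,000 cells/well according to doubling time, then preincubated 24 h at 37 °C in 5% CO2. Compounds dissolved in DMSO, tested at 10^-5 M for 48 h. Adherent cells fixed with cold TCA (10% final) and stained with 0.4% SRB in 1% acetic acid. Growth expressed as percent of untreated control.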

NCI-H322M = assay: Cytotoxicity against human NCI-H322M cells assessed as cell growth at 10 uM after 48 hrs by SRB assay; conditions: read-out: Activity; in short: as §1
MDA-MB-468 = assay: Cytotoxicity against human MDA-MB-468 cells assessed as cell growth at 10 uM after 48 hrs by SRB assay; conditions: MDA-MB-468, 48 h, read-out: Activity; in short: as §1
NCI-H226 = assay: Cytotoxicity against human NCI-H226 cells assessed as cell growth at 10 uM after 48 hrs by SRB assay; conditions: NCI-H226, 48 h, read-out: Activity; in short: as §1
ACHN = assay: Cytotoxicity against human ACHN cells assessed as cell growth at 10 uM after 48 hrs by SRB assay; conditions: read-out: Activity; in short: as §1
OVCAR-8 = assay: Cytotoxicity against human OVCAR8 cells assessed as cell growth at 10 uM after 48 hrs by SRB assay; conditions: OVCAR-8, 48 h, read-out: Activity; in short: as §1
SNB-19 = assay: Cytotoxicity against human SNB19 cells assessed as cell growth at 10 uM after 48 hrs by SRB assay; conditions: SNB-19, 48 h, read-out: Activity; in short: as §1
TK-10 = assay: Cytotoxicity against human TK10 cells assessed as cell growth at 10 uM after 48 hrs by SRB assay; conditions: TK-10, 48 h, read-out: Activity
In short: (§2)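 NCI-60 single-dose screen at 10^-5 M. Adherent lines are grown in RPMI 1640 with 5% FBS and 2 mM L-glutamine, seeded at 5000–40,000 cells/well by doubling time, and preincubated 24 h at 37 °C in 5% CO2. Drug is added from DMSO stock diluted in medium, then 48 h. Cells are fixed in cold TCA (final 10%) for 60 min and stained with 0.4% SRB in 1% acetic acid. Growth is expressed as % of untreated control using time-zero plates.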

UACC-62 = assay: Cytotoxicity against human UACC62 cells assessed as cell growth at 10 uM after 48 hrs by SRB assay; conditions: UACC-62, 48 h, read-out: Activity; in short: as §2
BT-549 = assay: Cytotoxicity against human BT549 cells assessed as cell growth at 10 uM after 48 hrs by SRB assay; conditions: BT-549, 48 h, read-out: Activity; in short: as §1
HCC 2998 = assay: Cytotoxicity against human HCC2998 cells assessed as cell growth at 10 uM after 48 hrs by SRB assay; conditions: HCC 2998, 48 h, read-out: Activity; in short: as §1
PC-3 = assay: Cytotoxicity against human PC3 cells assessed as cell growth at 10 uM after 48 hrs by SRB assay; conditions: PC-3, 48 h, read-out: Activity; in short: as §1
U-251 = assay: Cytotoxicity against human U251 cells assessed as cell growth at 10 uM after 48 hrs by SRB assay; conditions: U-251, 48 h, read-out: Activity; in short: as §2
HL-60(TB) = assay: Cytotoxicity against human HL-60(TB) cells assessed as cell growth at 10 uM after 48 hrs by SRB assay; conditions: HL-60, 48 h, read-out: Activity
In short: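 NCI-60 single-dose screen: cells grown in RPMI 1640 with 5% FBS and 2 mM L-glutamine, plated at 5000–40,000 cells/well, preincubated 24 h at 37 °C, 5% CO2. Compound dissolved in DMSO, tested at 10^-5 M for 48 h. Cells TCA-fixed, sulforhodamine B stained. Growth expressed as percent of untreated control, referenced to time-zero plates.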

K562 = assay: Cytotoxicity against human K562 cells assessed as cell growth at 10 uM after 48 hrs by SRB assay; conditions: K562, 48 h, read-out: Activity; in short: as §1
HCT-116 = assay: Cytotoxicity against human HCT116 cells assessed as cell growth at 10 uM after 48 hrs by SRB assay; conditions: HCT-116, 48 h, read-out: Activity; in short: as §1
[1] = Cytotoxicity against human UACC257 cells assessed as cell growth at 10 uM after 48 hrs by SRB assay; conditions: UACC-257, 48 h, read-out: Activity; in short: as §2
Malme-3M = assay: Cytotoxicity against human MALME-3M cells assessed as cell growth at 10 uM after 48 hrs by SRB assay; conditions: read-out: Activity; in short: as §1
SR = assay: Cytotoxicity against human SR cells assessed as cell growth at 10 uM after 48 hrs by SRB assay; conditions: read-out: Activity
In short: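 Leukemia line, NCI-60 single-dose screen at 10^-5 M. Cells are grown in RPMI 1640 with 5% FBS and 2 mM L-glutamine, plated by doubling time, and preincubated 24 h at 37 °C with 5% CO2. After 48 h drug exposure, settled cells are fixed with 80% TCA (final 16%) and stained with SRB. Percent growth is calculated against untreated control and time-zero plates.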

SW-620 = assay: Cytotoxicity against human SW620 cells assessed as cell growth at 10 uM after 48 hrs by SRB assay; conditions: SW-620, 48 h, read-out: Activity; in short: as §2
RPMI-8226 = assay: Cytotoxicity against human RPMI8226 cells assessed as cell growth at 10 uM after 48 hrs by SRB assay; conditions: RPMI-8226, 48 h, read-out: Activity; in short: as §1
SK-MEL-28 = assay: Cytotoxicity against human SK-MEL-28 cells assessed as cell growth at 10 uM after 48 hrs by SRB assay; conditions: SK-MEL-28, 48 h, read-out: Activity; in short: as §1
M14 = assay: Cytotoxicity against human M14 cells assessed as cell growth at 10 uM after 48 hrs by SRB assay; conditions: M14, 48 h, read-out: Activity; in short: as §1
SK-MEL-2 = assay: Cytotoxicity against human SK-MEL-2 cells assessed as cell growth at 10 uM after 48 hrs by SRB assay; conditions: SK-MEL-2, 48 h, read-out: Activity; in short: as §1
OVCAR-3 = assay: Cytotoxicity against human OVCAR3 cells assessed as cell growth at 10 uM after 48 hrs by SRB assay; conditions: OVCAR-3, 48 h, read-out: Activity; in short: as §1
[2] = Cytotoxicity against human Hs578T cells assessed as cell growth at 10 uM after 48 hrs by SRB assay; conditions: Hs-578T, read-out: Activity; in short: as §1

Compound	growth at 10 µM (SF-268) [%]	growth at 10 µM (NCI-H322M) [%]	growth at 10 µM (MDA-MB-468) [%]	growth at 10 µM (NCI-H226) [%]	growth at 10 µM (ACHN) [%]	growth at 10 µM (OVCAR-8) [%]	growth at 10 µM (SNB-19) [%]	growth at 10 µM (TK-10) [%]	growth at 10 µM (UACC-62) [%]	growth at 10 µM (BT-549) [%]	growth at 10 µM (HCC 2998) [%]	growth at 10 µM (PC-3) [%]	growth at 10 µM (U-251) [%]	growth at 10 µM (HL-60(TB)) [%]	growth at 10 µM (K562) [%]	growth at 10 µM (HCT-116) [%]	growth at 10 µM [1] [%]	growth at 10 µM (Malme-3M) [%]	growth at 10 µM (SR) [%]	growth at 10 µM (SW-620) [%]	further results
O=C1CC(=O)N(c2cn3c(-c4ccccc4)csc3n2)N1	99.5	98.1	102	90	81.5	89.8	91	131	85	97.6	103	76.4	84.2	120	94.2	95.5	97.6	141	83	107	growth at 10 µM (RPMI-8226): 93%; growth at 10 µM (SK-MEL-28): 96.4%; growth at 10 µM (M14): 101%; growth at 10 µM (SK-MEL-2): 102%; growth at 10 µM (OVCAR-3): 99%; growth at 10 µM [2]: 101%
O=C1CN2C(c3ccc(Cl)cc3)=CSC2=N1	100	93.8	106	110	95	96	100	79.9	88.7	89	101	101	94.3	94.2	79.7	97.1	96.3	99.3	77.8	101	growth at 10 µM (RPMI-8226): 89.2%; growth at 10 µM (SK-MEL-28): 95.7%; growth at 10 µM (M14): 97%; growth at 10 µM (SK-MEL-2): 98.2%; growth at 10 µM (OVCAR-3): 105%; growth at 10 µM [2]: 111%
O=C1CN2C(c3ccccc3)=CSC2=N1	110	116	106	102	97.9	97.9	99.7	125	90.3	112	97.8	82.4	93.9	114	88.8	97.6	103	102	86	94.8	growth at 10 µM (RPMI-8226): 94.4%; growth at 10 µM (SK-MEL-28): 105%; growth at 10 µM (M14): 99.9%; growth at 10 µM (SK-MEL-2): 114%; growth at 10 µM (OVCAR-3): 111%; growth at 10 µM [2]: 103%
Cc1ccc(-c2csc3nc(N4NC(=O)CC4=O)cn23)cc1	106	108	106	94.4	90.5	99.3	102	139	91.8	113	102	87.3	98.1	107	94.7	108	109	118	84.4	103	growth at 10 µM (RPMI-8226): 98.1%; growth at 10 µM (SK-MEL-28): 102%; growth at 10 µM (M14): 105%; growth at 10 µM (SK-MEL-2): 116%; growth at 10 µM (OVCAR-3): 113%; growth at 10 µM [2]: 107%
O=C1CC(=O)N(c2cn3c(-c4ccc(Cl)cc4)csc3n2)N1	105	83.3	104	103	102	101	90.2	95	90.1	95.3	102	90	91.9	88.1	88.1	93.2	103	97.1	74	104	growth at 10 µM (RPMI-8226): 85%; growth at 10 µM (SK-MEL-28): 95.7%; growth at 10 µM (M14): 100%; growth at 10 µM (SK-MEL-2): 101%; growth at 10 µM (OVCAR-3): 110%; growth at 10 µM [2]: 98.3%
Cc1ccc(-c2csc3nc(-n4nc(C)cc4C)cn23)cc1	112	96.4	112	94.8	90.7	96	100	141	90.5	125	107	84.7	95	106	109	97	108	114	81	106	growth at 10 µM (RPMI-8226): 90.3%; growth at 10 µM (SK-MEL-28): 94.8%; growth at 10 µM (M14): 104%; growth at 10 µM (SK-MEL-2): 125%; growth at 10 µM (OVCAR-3): 115%; growth at 10 µM [2]: 97%
CC1=NN(c2cn3c(-c4ccccc4)csc3n2)C(=O)C1	99.3	92.1	114	101	91.2	105	90.8	125	91.1	89.7	97.3	77.6	90.7	89.2	83.4	96.5	102	107	84.5	104	growth at 10 µM (RPMI-8226): 94.2%; growth at 10 µM (SK-MEL-28): 102%; growth at 10 µM (M14): 100%; growth at 10 µM (SK-MEL-2): 102%; growth at 10 µM (OVCAR-3): 99.8%; growth at 10 µM [2]: 106%
